Sequences and labels used below:
B1: Osa-1-4 twister ribozyme (parent)
chain: CCGCCUAACACUGCCAAUGCCGGUCCCAAGCCCGGAUAAAAGUGGAGGGGGCGG

This series covers variants of B1. The experiment in a line: self-cleavage, relative activity (ratio to wild type); higher = more cleavage; co-transcriptional. The method in brief: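 A DNA template for a 54-nucleotide Oryza sativa twister ribozyme was synthesised with 97 % wild-type base and 1 % of each other base at the 48 positions downstream of the cleavage site. It was transcribed in vitro for 2 h at 37 °C, allowing co-transcriptional self-cleavage, then reverse-transcribed with a template-switching oligonucleotide, PCR-amplified and deep-sequenced. Cleavage status was scored from reads with or without upstream sequence. Relative activity is fraction cleaved normalised to wild type.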
Take CCGCCUAACACUGCCAAUGCCGGUCCCAAGCCUGGAUAAAAGUGGAGGCGGCGG [C33U G49C]: the self-cleavage turned out to be 0.07.
For CCGCCUAACACUGCCAAUGCCGGUCCCAAGCCGGGAUAAAAGUGGAGUGGGCGG [C33G G48U] the value was 0.02.
For CCGCCUAACACUGCCAAUGCCGGUCCCAAGCCGGGAUAAAAGUGGAGCGGGCGG [C33G G48C] the value was 0.03; for CCGCCUAACACUGCCAAUGCCGGUCCCAAGCCGGGAUAAAAGUGGAGAGGGCGG [C33G G48A], 0.02; for CCGCCUAACACUGCCAAUGCCGGUCCCAAGCCUGGAUAAAAGUGUAGGGGGCGG [C33U G45U], 0.05.
Regarding CCGCCUAACACUGCCAAUGCCGGUCCCAAGCCUGGAUAAAAGUGCAGGGGGCGG [C33U G45C], the self-cleavage was determined as 0.06.
Turning to CCGCCUAACACUGCCAAUGCCGGUCCCAAGCCUGGAUAAAAGUGAAGGGGGCGG [C33U G45A], the self-cleavage was determined as 0.08.
On to CCGCCUAACACUUCCAAUGCCGGUCCCAAGCCUGGAUAAAAGUGGAGGGGGCGG [C33U G13U], for which the self-cleavage came to 0.03.
With CCGCCUAACACUACCAAUGCCGGUCCCAAGCCUGGAUAAAAGUGGAGGGGGCGG [C33U G13A], the self-cleavage was found to be 0.04.
Regarding CCGCCUAACACUCCCAAUGCCGGUCCCAAGCCUGGAUAAAAGUGGAGGGGGCGG [C33U G13C], the self-cleavage amounted to 0.02.
Turning to CCGCCUAACACUGCCAACGCCGGUCCCAAGCCGGGAUAAAAGUGGAGGGGGCGG [C33G U18C], the self-cleavage was 0.08.
For CCGCCUAACACUGCCAAAGCCGGUCCCAAGCCGGGAUAAAAGUGGAGGGGGCGG [C33G U18A] the value was 0.07; for CCGCCUAACACUGCCAAGGCCGGUCCCAAGCCGGGAUAAAAGUGGAGGGGGCGG [C33G U18G], 0.08; for CCGCCUAACACUGCCAAUGCCGGUCCCAAGCCUGGAUAAAAGUGGAGGGGGCGU [C33U G54U], 0.68.
For the variant CCGCCUAACACUGCCAAUGCCGGUCCCAAGCCUGGAUAAAAGUGGAGGGGGCGA [C33U G54A], the self-cleavage amounted to 0.57.
For CCGCCUAACACUGCCAAUGCCGGUCCCAAGCCUGGAUAAAAGUGGAGGGGGCGC [C33U G54C] the value was 0.61.
For CCGCCUAACACUGCCAAUGCCGAUCCCAAGCCUGGAUAAAAGUGGAGGGGGCGG [C33U G23A] the value was 0.09.
To CCGCCUAACACUGCCAAUGCCGUUCCCAAGCCUGGAUAAAAGUGGAGGGGGCGG [C33U G23U] belongs 0.04; to CCGCCUAACACUGCCAAUGCCGCUCCCAAGCCUGGAUAAAAGUGGAGGGGGCGG [C33U G23C], 0.04.
For the variant CCGCCUAACACUGCCAAUGCCGGUCCCAAGCCUCGAUAAAAGUGGAGGGGGCGG [C33U G34C], the self-cleavage came to 0.21.
For CCGCCUAACACUGCCAAUGCCGGUCCCAAGCCUUGAUAAAAGUGGAGGGGGCGG [C33U G34U] the value was 0.13; for CCGCCUAACACUGCCAAUGCCGGUCCCAAGCCUAGAUAAAAGUGGAGGGGGCGG [C33U G34A], 0.22.
Turning to CCGCCUAACACUGCCAAUGCCGGUCCCAAGCCUGGAUAAAAGUUGAGGGGGCGG [C33U G44U], the self-cleavage came out at 0.53.
Regarding CCGCCUAACACUGCCAAUGCCGGUCCCAAGCCUGGAUAAAAGUAGAGGGGGCGG [C33U G44A], the self-cleavage is 0.5.
Take CCGCCUAACACUGCCAAUGCCGGUCCCAAGCCUGGAUAAAAGUCGAGGGGGCGG [C33U G44C]: the self-cleavage worked out at 0.29.
For the variant CCGCCUAACACUGCCAAUGCCGGUCCCAAGCCUGGAUAAAAGUGGAGGGAGCGG [C33U G50A], the self-cleavage stood at 0.32.
In the case of CCGCCUAACACUGCCAAUGCCGGUCCCAAGCCUGGAUAAAAGUGGAGGGUGCGG [C33U G50U], the self-cleavage was 0.88.
For the variant CCGCCUAACACUGCCAAUGCCGGUCCCAAGCCUGGAUAAAAGUGGAGGGCGCGG [C33U G50C], the self-cleavage is 0.53.
Take CCGCCUAACACUGCCAAUGCCGGUCCCAAGCCGGGAGAAAAGUGGAGGGGGCGG [C33G U37G]: the self-cleavage was 0.08.
To CCGCCUAACACUGCCAAUGCCGGUCCCAAGCCGGGACAAAAGUGGAGGGGGCGG [C33G U37C] belongs 0.05; to CCGCCUAACACUGCCAAUGCCGGUCCCAAGCCGGGAAAAAAGUGGAGGGGGCGG [C33G U37A], 0.08; to CCGCCUAACACGGCCAAUGCCGGUCCCAAGCCUGGAUAAAAGUGGAGGGGGCGG [C33U U12G], 0.08.
For the variant CCGCCUAACACAGCCAAUGCCGGUCCCAAGCCUGGAUAAAAGUGGAGGGGGCGG [C33U U12A], the self-cleavage was found to be 0.27.
With CCGCCUAACACCGCCAAUGCCGGUCCCAAGCCUGGAUAAAAGUGGAGGGGGCGG [C33U U12C], the self-cleavage worked out at 0.11.
For the variant CCGCCUAACACUGCCAAUGCCGGUCCCAAGCCGGGAUAAAAGUGGAGGGGUCGG [C33G G51U], the self-cleavage was determined as 0.05.
In the case of CCGCCUAACACUGCCAAUGCCGGUCCCAAGCCGGGAUAAAAGUGGAGGGGACGG [C33G G51A], the self-cleavage was 0.06.
On to CCGCCUAACACUGCCAAUGCCGGUCCCAAGCCGGGAUAAAAGUGGAGGGGCCGG [C33G G51C], for which the self-cleavage amounted to 0.06.
With CCGCCUAACACUGCCAAUGCCGGUCCCAAGCCGGGAUAAAAGUGGAGGAGGCGG [C33G G49A], the self-cleavage was 0.05.
Regarding CCGCCUAACACUGCCAAUGCCGGUCCCAAGCCGGGAUAAAAGUGGAGGUGGCGG [C33G G49U], the self-cleavage amounted to 0.02.
With CCGCCUAACACUGCCAAUGCCGGUCCCAAGCCGGGAUAAAAGUGGAGGCGGCGG [C33G G49C], the self-cleavage worked out at 0.03.
With CCGCCUAACACAGCCAAUGCCGGUCCCAAGCCGGGAUAAAAGUGGAGGGGGCGG [C33G U12A], the self-cleavage is 0.05.
For CCGCCUAACACGGCCAAUGCCGGUCCCAAGCCGGGAUAAAAGUGGAGGGGGCGG [C33G U12G] the value was 0.07; for CCGCCUAACACCGCCAAUGCCGGUCCCAAGCCGGGAUAAAAGUGGAGGGGGCGG [C33G U12C], 0.03.
For the variant CCGCCUAACACUGCCAAUGCCGGUCCCAAGCCUGUAUAAAAGUGGAGGGGGCGG [C33U G35U], the self-cleavage was found to be 0.11.
On to CCGCCUAACACUGCCAAUGCCGGUCCCAAGCCUGCAUAAAAGUGGAGGGGGCGG [C33U G35C], for which the self-cleavage is 0.08.
As for CCGCCUAACACUGCCAAUGCCGGUCCCAAGCCUGAAUAAAAGUGGAGGGGGCGG [C33U G35A], the self-cleavage amounted to 0.49.
In the case of CCGCCUAACACUGCCAAUGCCGGUCCCAAGCCGGGAUAAAAGUGGAGGGUGCGG [C33G G50U], the self-cleavage amounted to 0.09.
Regarding CCGCCUAACACUGCCAAUGCCGGUCCCAAGCCGGGAUAAAAGUGGAGGGAGCGG [C33G G50A], the self-cleavage turned out to be 0.06.
As for CCGCCUAACACUGCCAAUGCCGGUCCCAAGCCGGGAUAAAAGUGGAGGGCGCGG [C33G G50C], the self-cleavage worked out at 0.05.

For the origin of these results see the RNAGym collection of RNA variant scans (doi:10.1002/anie.201605470).
